Assay [1] has as its target Serine/threonine-protein kinase 32C (Homo sapiens) (UniProt Q86UX6). Description: Binding affinity to human YANK3 at 500 nM by cell-based competition binding assay relative to control in presence of DTT.
Assay [2] concerns the target MAP/microtubule affinity-regulating kinase 3 (Homo sapiens) (UniProt P27448). Description: Binding affinity to human MARK3 at 500 nM by cell-based competition binding assay relative to control in presence of DTT. Put shortly: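 Kinase binding profile from a commercial panel of 90 kinases, run as a competitive binding assay. The panel was screened under reducing conditions of 7.5 mM DTT. Signal was compared with the untreated control.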

Assay [3] concerns the target Serine/threonine-protein kinase pim-1 (Homo sapiens) (UniProt P11309). The assay is described as follows: Ratio of compound to staurosporine binding affinity to human PIM1 in presence of DTT.
Assay [4] has as its target Serine/threonine-protein kinase PAK 2 (Homo sapiens) (UniProt Q13177). The assay is described as follows: Binding affinity to human PAK2 at 500 nM by cell-based competition binding assay relative to control in presence of DTT.
The target in assay [5] is High affinity nerve growth factor receptor (Homo sapiens) (UniProt P04629). The assay is described as follows: Binding affinity to human TRKA at 500 nM by cell-based competition binding assay relative to control in presence of DTT.
Sequence of High affinity nerve growth factor receptor (Homo sapiens) (P04629 33-796 limits assumed): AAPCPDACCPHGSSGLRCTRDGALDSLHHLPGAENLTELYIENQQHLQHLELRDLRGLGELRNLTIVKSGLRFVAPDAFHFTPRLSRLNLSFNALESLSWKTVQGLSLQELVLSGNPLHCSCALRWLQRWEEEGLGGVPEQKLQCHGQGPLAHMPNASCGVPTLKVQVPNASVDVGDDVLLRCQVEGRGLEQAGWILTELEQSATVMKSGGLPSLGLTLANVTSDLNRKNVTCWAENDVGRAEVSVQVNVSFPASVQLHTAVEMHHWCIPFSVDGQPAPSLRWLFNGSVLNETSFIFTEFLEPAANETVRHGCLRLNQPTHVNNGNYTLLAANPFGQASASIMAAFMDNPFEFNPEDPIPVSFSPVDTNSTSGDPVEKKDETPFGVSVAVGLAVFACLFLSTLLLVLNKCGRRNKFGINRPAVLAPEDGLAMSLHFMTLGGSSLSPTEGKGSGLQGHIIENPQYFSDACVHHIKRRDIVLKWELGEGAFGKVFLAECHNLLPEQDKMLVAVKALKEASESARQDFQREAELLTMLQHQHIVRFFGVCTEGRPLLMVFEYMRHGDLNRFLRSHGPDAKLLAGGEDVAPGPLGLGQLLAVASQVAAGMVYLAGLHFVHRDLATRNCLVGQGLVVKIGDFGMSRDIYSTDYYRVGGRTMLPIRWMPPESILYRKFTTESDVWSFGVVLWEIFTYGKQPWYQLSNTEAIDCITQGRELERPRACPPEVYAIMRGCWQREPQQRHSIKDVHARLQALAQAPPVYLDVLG
The target in assay [6] is Receptor tyrosine-protein kinase erbB-2 (Homo sapiens) (UniProt P04626). The assay is described as follows: Binding affinity to human ERBB2 at 500 nM by cell-based competition binding assay relative to control in presence of DTT. The gist of the method:
(§1)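 Commercial (Ambit) competitive kinase-binding panel of 90 kinases measured the binding profile. Run under reducing conditions of 7.5 mM DTT. Binding is expressed relative to control.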

For assay [7], the target named is Glycogen synthase kinase-3 beta (Homo sapiens) (UniProt P49841). Description: Ratio of compound to staurosporine binding affinity to human GSK3-beta in presence of DTT.
Sequence of Glycogen synthase kinase-3 beta (Homo sapiens) (P49841 whole entry, looked up): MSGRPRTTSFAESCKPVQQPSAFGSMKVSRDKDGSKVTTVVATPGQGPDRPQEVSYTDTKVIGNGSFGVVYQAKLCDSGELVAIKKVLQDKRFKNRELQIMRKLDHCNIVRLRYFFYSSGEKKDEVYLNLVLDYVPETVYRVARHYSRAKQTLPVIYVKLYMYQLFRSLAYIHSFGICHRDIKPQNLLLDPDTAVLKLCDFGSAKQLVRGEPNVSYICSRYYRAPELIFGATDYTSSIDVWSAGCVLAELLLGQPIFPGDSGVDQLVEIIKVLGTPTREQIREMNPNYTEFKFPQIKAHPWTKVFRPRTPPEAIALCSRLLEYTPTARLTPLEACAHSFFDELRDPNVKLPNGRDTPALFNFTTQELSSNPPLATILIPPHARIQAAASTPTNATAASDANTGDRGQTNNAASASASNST
The target in assay [8] is Proto-oncogene tyrosine-protein kinase Src (Homo sapiens) (UniProt P12931). Description: Binding affinity to human SRC at 500 nM by cell-based competition binding assay relative to control in presence of DTT.
Assay [9] deals with Focal adhesion kinase 1 (Homo sapiens) (UniProt Q05397). Description: Binding affinity to human PTK2 at 500 nM by cell-based competition binding assay relative to control in presence of DTT.
Sequence of Focal adhesion kinase 1 (Homo sapiens) (Q05397 2-1052 limits assumed): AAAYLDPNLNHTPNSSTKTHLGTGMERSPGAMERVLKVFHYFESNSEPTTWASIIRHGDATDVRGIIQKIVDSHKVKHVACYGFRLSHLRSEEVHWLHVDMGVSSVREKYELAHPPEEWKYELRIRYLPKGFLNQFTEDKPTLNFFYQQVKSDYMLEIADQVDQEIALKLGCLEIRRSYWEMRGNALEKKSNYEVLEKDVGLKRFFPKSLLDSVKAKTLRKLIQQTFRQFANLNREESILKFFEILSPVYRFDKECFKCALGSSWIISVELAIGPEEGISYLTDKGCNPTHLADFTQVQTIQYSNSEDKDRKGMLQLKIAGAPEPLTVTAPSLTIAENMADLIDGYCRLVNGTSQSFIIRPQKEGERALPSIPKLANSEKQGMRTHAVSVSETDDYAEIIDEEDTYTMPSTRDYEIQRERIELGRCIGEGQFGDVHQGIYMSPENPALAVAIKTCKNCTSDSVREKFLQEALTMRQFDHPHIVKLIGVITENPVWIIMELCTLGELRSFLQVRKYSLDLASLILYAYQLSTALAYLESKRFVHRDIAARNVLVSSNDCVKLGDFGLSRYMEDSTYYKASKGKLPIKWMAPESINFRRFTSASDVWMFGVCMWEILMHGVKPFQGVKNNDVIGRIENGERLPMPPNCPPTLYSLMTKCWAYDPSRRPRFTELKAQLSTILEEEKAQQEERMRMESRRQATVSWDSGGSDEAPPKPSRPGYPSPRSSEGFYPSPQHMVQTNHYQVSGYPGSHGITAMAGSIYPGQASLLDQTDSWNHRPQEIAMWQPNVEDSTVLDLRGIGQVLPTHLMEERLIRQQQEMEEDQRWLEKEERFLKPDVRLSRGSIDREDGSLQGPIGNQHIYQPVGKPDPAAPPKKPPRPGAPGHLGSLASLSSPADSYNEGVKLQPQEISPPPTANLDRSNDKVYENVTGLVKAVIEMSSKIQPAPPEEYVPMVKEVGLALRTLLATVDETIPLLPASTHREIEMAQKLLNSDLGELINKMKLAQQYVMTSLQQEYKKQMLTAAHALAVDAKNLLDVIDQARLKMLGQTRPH
In assay [10] the target is T1, Protein kinase C epsilon type (Homo sapiens) (UniProt Q02156).
T1 sequence (whole entry): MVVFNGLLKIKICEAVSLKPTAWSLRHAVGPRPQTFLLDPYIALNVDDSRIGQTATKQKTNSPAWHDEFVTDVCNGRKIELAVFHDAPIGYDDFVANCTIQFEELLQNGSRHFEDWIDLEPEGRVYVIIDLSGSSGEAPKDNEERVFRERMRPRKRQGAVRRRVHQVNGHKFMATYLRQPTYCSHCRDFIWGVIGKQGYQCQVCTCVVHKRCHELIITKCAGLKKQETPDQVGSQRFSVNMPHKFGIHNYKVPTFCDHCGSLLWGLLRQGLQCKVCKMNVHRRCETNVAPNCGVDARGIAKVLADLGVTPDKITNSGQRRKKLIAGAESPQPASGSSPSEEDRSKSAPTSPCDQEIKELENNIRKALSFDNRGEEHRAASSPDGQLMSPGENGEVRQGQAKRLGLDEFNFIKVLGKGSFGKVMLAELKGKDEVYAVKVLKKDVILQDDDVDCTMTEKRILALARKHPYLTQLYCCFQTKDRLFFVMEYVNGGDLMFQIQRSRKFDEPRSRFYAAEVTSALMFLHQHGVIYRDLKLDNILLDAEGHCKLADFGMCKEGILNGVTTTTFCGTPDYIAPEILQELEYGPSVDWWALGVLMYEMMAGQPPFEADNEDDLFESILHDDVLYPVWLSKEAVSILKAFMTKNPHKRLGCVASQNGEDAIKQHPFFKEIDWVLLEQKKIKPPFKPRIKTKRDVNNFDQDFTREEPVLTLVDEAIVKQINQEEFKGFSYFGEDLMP
The assay is described as follows: Binding affinity to human PRKCepsilon at 500 nM by cell-based competition binding assay relative to control in presence of DTT.

The target in assay [11] is Mitogen-activated protein kinase 11 (Homo sapiens) (UniProt Q15759). The assay is described as follows: Binding affinity to human p38beta at 200 nM by cell-based competition binding assay relative to control in presence of DTT.
The target of assay [12] is Receptor tyrosine-protein kinase erbB-2 (Homo sapiens) (UniProt P04626). The assay is described as follows: Binding affinity to human ERBB2 at 200 nM by cell-based competition binding assay relative to control in presence of DTT. Put shortly:
as §1

Assay [13] concerns the target Cyclin-dependent kinase 3 (Homo sapiens) (UniProt Q00526). Description: Binding affinity to human CDK3 at 200 nM by cell-based competition binding assay relative to control in presence of DTT. The gist of the method: (§2)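 Kinase binding profiling ran on a commercial (Ambit) competitive binding screen against a panel of 90 kinases. The screen used reducing conditions with 7.5 mM DTT. To withstand the DTT, the bivalent ligand was tested as its amide isostere, with the disulfide replaced. A staurosporine derivative carrying a 3 β-alanine linker was run as the reference compound.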

The target in assay [14] is Mitogen-activated protein kinase kinase kinase 9 (Homo sapiens) (UniProt P80192). Description: Binding affinity to human MLK1 at 200 nM by cell-based competition binding assay relative to control in presence of DTT.
In assay [15] the target is Macrophage colony-stimulating factor 1 receptor (Homo sapiens) (UniProt P07333). The assay is described as follows: Binding affinity to human CSF1R at 200 nM by cell-based competition binding assay relative to control in presence of DTT. The gist of the method: as §1
Assay [16] addresses High affinity nerve growth factor receptor (Homo sapiens) (UniProt P04629). The assay is described as follows: Binding affinity to human TRKA at 200 nM by cell-based competition binding assay relative to control in presence of DTT.
The target in assay [17] is Tyrosine-protein kinase JAK2 (Homo sapiens) (UniProt O60674). The assay is described as follows: Binding affinity to human JAK2 kinase domain 2 at 200 nM by cell-based competition binding assay relative to control in presence of DTT. The gist of the method:
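Competition binding screen (Ambit) across a panel of 90 kinases, scoring test ligand displacement of each kinase's binding relative to control. The screen ran under reducing conditions with 7.5 mM DTT.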

Assay [18] concerns the target Tyrosine-protein kinase BTK (Homo sapiens) (UniProt Q06187). Description: Binding affinity to human BTK at 200 nM by cell-based competition binding assay relative to control in presence of DTT. Put shortly:
as §2

The target in assay [19] is Serine/threonine-protein kinase PLK1 (Homo sapiens) (UniProt P53350). The assay is described as follows: Binding affinity to human PLK1 at 50 nM by cell-based competition binding assay relative to control in presence of DTT.
Sequence of Serine/threonine-protein kinase PLK1 (Homo sapiens) (P53350 whole entry): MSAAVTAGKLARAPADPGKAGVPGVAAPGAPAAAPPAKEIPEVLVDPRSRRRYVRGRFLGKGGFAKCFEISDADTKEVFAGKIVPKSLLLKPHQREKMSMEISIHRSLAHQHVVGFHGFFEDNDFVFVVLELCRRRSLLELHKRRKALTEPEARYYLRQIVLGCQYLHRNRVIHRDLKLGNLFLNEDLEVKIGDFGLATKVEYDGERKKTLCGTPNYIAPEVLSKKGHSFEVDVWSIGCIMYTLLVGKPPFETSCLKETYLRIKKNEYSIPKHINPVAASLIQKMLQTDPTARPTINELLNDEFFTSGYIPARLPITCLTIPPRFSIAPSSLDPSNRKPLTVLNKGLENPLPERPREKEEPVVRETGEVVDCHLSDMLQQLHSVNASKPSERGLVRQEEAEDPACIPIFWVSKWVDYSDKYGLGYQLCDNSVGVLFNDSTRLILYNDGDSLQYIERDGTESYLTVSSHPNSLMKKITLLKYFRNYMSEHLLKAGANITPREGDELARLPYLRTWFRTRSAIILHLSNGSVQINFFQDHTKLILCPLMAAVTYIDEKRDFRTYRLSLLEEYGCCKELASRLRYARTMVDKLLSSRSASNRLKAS
Assay [20] has as its target Receptor-type tyrosine-protein kinase FLT3 (Homo sapiens) (UniProt P36888). The assay is described as follows: Binding affinity to human FLT3 at 50 nM by cell-based competition binding assay relative to control in presence of DTT. The gist of the method:
as §1

Assay [21] addresses Phosphatidylinositol 4,5-bisphosphate 3-kinase catalytic subunit gamma isoform (Homo sapiens) (UniProt P48736). The assay is described as follows: Binding affinity to human PIK3Cgamma at 50 nM by cell-based competition binding assay relative to control in presence of DTT.
Assay [22] concerns the target Serine/threonine-protein kinase B-raf (Homo sapiens) (UniProt P15056). Description: Binding affinity to human BRAF at 50 nM by cell-based competition binding assay relative to control in presence of DTT. The gist of the method:
as §2

The structures appear in SMILES notation. *1 amine or outer side, *2 acyl side, *3 side chain or, on linkers, in order; H or OH if unused. Where a SMILES comes first, the peptide text is derived from it. Bridges are numbered along the chain shown (N, C = ends). [ ]: non-standard residue; d: D form. The star is where a group is joined. Staurosporine = CO[C@@H]1[C@H](N(C)*)C[C@H]2O[C@]1(C)n1c3ccccc3c3c4c(c5c6ccccc6n2c5c31)C(=O)NC4; Suc = O=C(CCC(=O)[*:2])[*:1]; Dap = NC[C@H](N)C(=O)O; βAla = NCCC(=O)O

Sequence of Receptor tyrosine-protein kinase erbB-2 (Homo sapiens) (P04626 whole entry): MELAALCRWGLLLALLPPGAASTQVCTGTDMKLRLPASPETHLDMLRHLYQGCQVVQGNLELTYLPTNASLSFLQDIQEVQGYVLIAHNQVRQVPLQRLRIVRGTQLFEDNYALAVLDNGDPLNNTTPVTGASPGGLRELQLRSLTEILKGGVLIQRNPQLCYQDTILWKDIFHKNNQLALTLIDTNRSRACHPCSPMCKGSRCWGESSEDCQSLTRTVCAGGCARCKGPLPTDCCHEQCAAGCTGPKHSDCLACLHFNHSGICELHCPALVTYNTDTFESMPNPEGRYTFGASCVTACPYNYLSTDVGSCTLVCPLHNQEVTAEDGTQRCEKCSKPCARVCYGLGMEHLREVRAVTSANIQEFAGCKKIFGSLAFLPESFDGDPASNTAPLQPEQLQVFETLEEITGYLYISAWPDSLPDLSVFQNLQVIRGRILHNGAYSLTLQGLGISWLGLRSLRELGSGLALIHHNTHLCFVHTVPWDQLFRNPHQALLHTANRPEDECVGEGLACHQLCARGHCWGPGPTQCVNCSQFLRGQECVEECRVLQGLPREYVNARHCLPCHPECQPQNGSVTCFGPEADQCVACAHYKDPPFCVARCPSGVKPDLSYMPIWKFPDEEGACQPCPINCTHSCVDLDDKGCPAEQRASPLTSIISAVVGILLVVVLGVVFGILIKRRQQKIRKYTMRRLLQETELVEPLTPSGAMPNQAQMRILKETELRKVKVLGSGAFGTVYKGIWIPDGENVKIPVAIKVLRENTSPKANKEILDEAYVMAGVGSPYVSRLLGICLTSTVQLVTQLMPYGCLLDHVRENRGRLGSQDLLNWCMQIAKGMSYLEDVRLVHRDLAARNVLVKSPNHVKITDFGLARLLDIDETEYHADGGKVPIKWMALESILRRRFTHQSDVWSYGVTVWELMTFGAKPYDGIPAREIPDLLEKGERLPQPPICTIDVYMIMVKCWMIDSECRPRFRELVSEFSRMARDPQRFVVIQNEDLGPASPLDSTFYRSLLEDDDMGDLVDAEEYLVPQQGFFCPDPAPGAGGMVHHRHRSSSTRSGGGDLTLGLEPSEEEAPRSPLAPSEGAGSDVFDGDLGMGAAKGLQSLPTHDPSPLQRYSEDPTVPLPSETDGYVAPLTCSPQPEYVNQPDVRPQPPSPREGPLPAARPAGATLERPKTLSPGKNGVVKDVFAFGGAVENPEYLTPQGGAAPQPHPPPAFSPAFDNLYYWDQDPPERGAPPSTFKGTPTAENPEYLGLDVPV
Sequence of Tyrosine-protein kinase BTK (Homo sapiens) (Q06187 whole entry): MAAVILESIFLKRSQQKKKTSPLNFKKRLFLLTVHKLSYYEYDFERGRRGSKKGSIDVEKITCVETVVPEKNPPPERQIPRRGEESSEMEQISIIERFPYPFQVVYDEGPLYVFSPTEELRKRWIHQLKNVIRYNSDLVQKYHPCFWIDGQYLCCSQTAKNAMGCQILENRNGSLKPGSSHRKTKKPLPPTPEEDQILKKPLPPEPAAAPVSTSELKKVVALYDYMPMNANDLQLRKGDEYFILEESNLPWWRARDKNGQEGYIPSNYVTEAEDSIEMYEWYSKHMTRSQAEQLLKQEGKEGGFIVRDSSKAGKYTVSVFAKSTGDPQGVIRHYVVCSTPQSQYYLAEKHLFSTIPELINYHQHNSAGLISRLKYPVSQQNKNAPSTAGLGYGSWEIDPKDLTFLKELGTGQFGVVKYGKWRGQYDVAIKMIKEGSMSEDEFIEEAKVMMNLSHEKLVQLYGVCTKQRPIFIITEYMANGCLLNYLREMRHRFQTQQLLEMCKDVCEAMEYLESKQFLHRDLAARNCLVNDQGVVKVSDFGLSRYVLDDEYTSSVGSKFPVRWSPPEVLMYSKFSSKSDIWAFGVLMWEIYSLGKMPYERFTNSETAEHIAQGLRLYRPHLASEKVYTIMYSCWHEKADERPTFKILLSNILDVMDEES
Sequence of Serine/threonine-protein kinase pim-1 (Homo sapiens) (P11309 whole entry, looked up): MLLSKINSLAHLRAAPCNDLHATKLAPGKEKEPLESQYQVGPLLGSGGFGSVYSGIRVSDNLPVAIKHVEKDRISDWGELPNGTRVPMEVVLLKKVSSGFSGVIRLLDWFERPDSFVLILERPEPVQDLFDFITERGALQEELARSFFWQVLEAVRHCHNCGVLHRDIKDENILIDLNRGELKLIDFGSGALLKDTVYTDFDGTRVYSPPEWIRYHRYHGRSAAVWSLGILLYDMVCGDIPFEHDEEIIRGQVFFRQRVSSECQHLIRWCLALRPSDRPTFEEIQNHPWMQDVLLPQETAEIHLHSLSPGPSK

For the molecule `CO[C@@H]1[C@H](N(C)C(=O)CCC(=O)NCCC(=O)NCCC(=O)NCCC(N)=O)C[C@H]2O[C@]1(C)n1c3ccccc3c3c4c(c5c6ccccc6n2c5c31)C(=O)NC4`, the Activity in assay [1] turned out to be 100%; in assay [2], 16%; in assay [4] it was 14%; in assay [5], 13%; in assay [6], 95%; in [8] it was 72%. Moreover, the Activity in assay [9] stood at 65%; in [10], 0.6%. Moreover, the Selectivity ratio worked out at 31 in assay [3] and 7 in assay [7].

For the molecule `CO[C@@H]1[C@H](N(C)C(=O)CCC(=O)NCCC(=O)NCCC(=O)NCCC(=O)NCCC(=O)NCCC(=O)NCCC(=O)NCCC(=O)N[C@H]2CSSC[C@@H](C(=O)NCC(N)=O)NC(=O)CNC(=O)[C@H](Cc3ccccc3)NC(=O)[C@H](C(C)C)NC(=O)[C@H](CCCNC(=N)N)NC(=O)[C@H](Cc3ccccc3)NC(=O)[C@H](C(C)C)NC2=O)C[C@H]2O[C@]1(C)n1c3ccccc3c3c4c(c5c6ccccc6n2c5c31)C(=O)NC4` ({Staurosporine-Suc-βAla-βAla-βAla-βAla-βAla-βAla-βAla}-CVFRVFGCG-NH2; disulfide 1-8), the Activity was found to be 100% in [11]; 100% in [12]; 100% in assay [13]; 0.65% in [14]; 44% in [15]; 57% in [16]. Moreover, the Activity in assay [17] amounted to 4%; in assay [18], 62%.

For the molecule `CO[C@@H]1[C@H](N(C)C(=O)CCC(=O)NCCC(=O)NCCC(=O)NCCC(=O)NCCC(=O)NCCC(=O)NCCC(=O)NCCC(=O)N[C@H]2CNC(=O)C[C@@H](C(N)=O)NC(=O)CNC(=O)[C@H](Cc3ccccc3)NC(=O)[C@H](C(C)C)NC(=O)[C@H](CCCNC(=N)N)NC(=O)[C@H](Cc3ccccc3)NC(=O)[C@H](C(C)C)NC2=O)C[C@H]2O[C@]1(C)n1c3ccccc3c3c4c(c5c6ccccc6n2c5c31)C(=O)NC4` ({Staurosporine-Suc-βAla-βAla-βAla-βAla-βAla-βAla-βAla}-[Dap]VFRVFGD-NH2; lactam 1-8), the Activity in [19] came out at 100%; in assay [20], 7.4%; in assay [21], 91%; in [22], 96%.

Source of the values: ChEMBL document CHEMBL1152541, “Staurosporine tethered peptide ligands that target cAMP-dependent protein kinase (PKA): optimization and selectivity profiling” (Bioorg Med Chem, 2009).
